From publication PMC2649974 (Proteins, 2009)

Experiments:
human PMK [1] = molecular target: T1, human PMK (Homo sapiens, UniProt Q15126); assay type: binding; conditions: for Kd: read-out: Kd in all complexes, binary and ternary complexes, NMR, pH 6.5, 25 °C
T1 sequence (Q15126 1-192): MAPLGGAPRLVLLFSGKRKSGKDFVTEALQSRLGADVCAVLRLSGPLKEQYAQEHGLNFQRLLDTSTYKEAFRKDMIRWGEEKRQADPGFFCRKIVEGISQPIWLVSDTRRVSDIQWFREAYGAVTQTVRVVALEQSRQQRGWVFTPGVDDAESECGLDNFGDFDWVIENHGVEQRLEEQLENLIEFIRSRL
Method in brief: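 Uniformly 15N-labelled His6-tagged human PMK from E. coli BL21(DE3) Rosetta, Ni-purified. Held at 400-600 μM in 20 mM KH2PO4, 5 mM DTT, 10% D2O, 0.02% NaN3, pH 6.5, 25 °C. Mg-ADP (1:1 MgCl2) or M5P added in 100 μM steps to saturation, in either order. Fast-exchange 1H/15N shifts (15N scaled by 6.51) were fitted to a quadratic with total protein and ligand.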

human PMK [2] = molecular target: T1, human PMK; conditions: previously reported Km values; cited from earlier work

| Compound | binding to PMK (in words) (human PMK [1]; compared to ATP or ADP, HSQC titration onto Apo-PMK) | Km (human PMK [2]) [µM] | Kd (human PMK [1]) [µM] |
| --- | --- | --- | --- |
| Nc1ncnc2c1ncn2[C@@H]1O[C@H](COP(=O)(O)OP(=O)(O)NP(=O)(O)O)[C@@H](O)[C@H]1O [AMP-PNP] | binds only weakly | – | – |
| C[C@@](O)(CCOP(=O)(O)O)CC(=O)O [M5P, mevalonate 5-phosphate] | – | 34 ± 3 | 6 to 60 |
| Nc1ncnc2c1ncn2[C@@H]1O[C@H](COP(=O)(O)OP(=O)(O)O)[C@@H](O)[C@H]1O [Mg-ADP, ADP] | – | 47 ± 5 | 6 to 60 |
